Bioassay records from PubChem.
UBC13 inh = blocks human UBC13 polyubiquitin chain formation. P61088. TR-FRET. inhibition, % at 20 µM. 330,000 compounds, 0.47% hits. AID 485273; in the data active = inhibition above about 45%, passing the limit was not always enough
Target sequence (P61088 whole entry, looked up): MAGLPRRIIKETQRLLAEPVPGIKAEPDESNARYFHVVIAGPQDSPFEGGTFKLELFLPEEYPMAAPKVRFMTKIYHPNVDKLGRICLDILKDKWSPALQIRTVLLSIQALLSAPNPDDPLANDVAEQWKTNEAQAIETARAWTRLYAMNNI
MEKK2 mut-MEK5 = signal of MEK5 binding to mutant human MEKK2 PB1 domain. 290,000 compounds, 0.35% hits. percent response, % at 10 µM. AID 1530. bead flow cytometry, Alexa488-MEK5 binding to MEKK2 mutant; in the data active = percent response above about 24%, passing the limit was not always enough
MEKK3 PB1 HTS = MEKK3-MEK5 PB1 interaction, increase or decrease; Q99759; bead-based flow cytometry, Alexa488-MEK5 binding to MEKK3; actives lie on both sides; 0 = blocked by unlabeled MEK5, 100 = vehicle; binding response (% of control), % at 10 µM; 290,000 compounds, 1.4% hits; AID 1529;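 active = binding response more than 3 SD above or below the average of its plate-row segment, actives on both sides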;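 also: Alexa488 bead fluorescence after subtracting the streptavidin-only scavenger bead signal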
PREPL inh = inhibitors of human prolyl oligopeptidase-like enzyme PREPL; Q4J6C6; recombinant PREPL, fluorescence polarization activity-based probe; inhibition, % at 5.96 µM; 320,000 compounds, 0.68% hits; AID 2751; in the data active = inhibition above about 43%
Apaf1 inhib = inhibitors of human Apaf-1 apoptosome. reconstituted apoptosome caspase-3 activity, DEVD-Rh110 fluorescence. inhibition, % at 20 µM. 330,000 compounds, 0.71% hits; active = inhibition of at least 40% at 20 µM
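Assay system – apoptosome proteins · Medium – Hepes buffer, pH 7.5 · Also added – cytochrome c with DEVD-Rh110 · Timing – 30 min compound preincubation, 50 min activation, room temperature · Detection – Rh110 fluorescence, excitation 480 nm, emission 540 nm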
MEKK2 WT-MEK5 = raises or lowers MEK5 binding to wildtype human MEKK2 PB1 domain; Q9Y2U5; bead flow cytometry, Alexa488-MEK5 binding to MEKK2 WT; actives lie on both sides; binding response (% of control), % at 10 µM; 290,000 compounds, 1.1% hits; AID 1531; in the data active = binding response below about 67% or above about 130%
MEKK2wt confirm = raises or lowers MEK5 binding to wildtype human MEKK2, retest | shares compounds with MEKK3 PB1 HTS | bead flow cytometry, Alexa488-MEK5 binding to MEKK2 WT; actives lie on both sides | binding response (% of control), % at 10 µM | AID 1892 | 5,900 compounds, 2.4% hits; in the data active = binding response below about 16% or above about 210%; inactive = in between
MEKK2mut confirm = signal of MEK5 binding to mutant human MEKK2, retest; shares compounds with MEKK3 PB1 HTS; bead flow cytometry, Alexa488-MEK5 binding to MEKK2 mutant; percent response, % at 10 µM; 5,900 compounds, 2% hits; AID 1893; in the data active = percent response mostly above about 71%, no sharp cut-off; inactive = mostly below about 38%;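 also: higher means compound restores mutant binding toward wildtype level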
MEKK3-MEK5 inh = MEKK3-MEK5 PB1 inhibition, single concentration confirmation. shares compounds with MEKK3 PB1 HTS. bead flow cytometry, Alexa488-MEK5 binding to MEKK3; stronger effect = lower value. binding response (% of control), % at 10 µM. 5,900 compounds, 1.8% hits;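 active = binding response below 72% of control, or above a set upper limit, though filed actives all read lower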
A number is an active result; 0 = inactive; - = no result given; [ ] = another dose, or the depositor's remark. Most compounds without a hit are left out; they make up all but 3.1% or so of the library.

SMILES	UBC13 inh	MEKK2 mut-MEK5	MEKK3 PB1 HTS	PREPL inh	Apaf1 inhib	MEKK2 WT-MEK5	MEKK2wt confirm	MEKK2mut confirm	MEKK3-MEK5 inh
Cc1cc(OCc2cc(C(=O)NCCN3CCCCC3CO)no2)cc(C)c1Cl (centres undefined)	0	0	0	0	0	136	0	0	0
CC(C)(C)N1C(=O)[C@H]2[C@@H](c3ccc(Br)cc3)N3C(=O)N(c4ccccc4)C(=O)[C@@]3(C)[C@H]2C1=O	0	0	0	0	0	0	-	-	-
FC(F)(F)c1cccc(NC(=S)N(CCCN2CCCC2)Cc2cccn2Cc2ccc(Cl)cc2)c1	0	0	0	0	0	243	259	0	0
O=C(NCCCN1CCOCC1)/C(=C/c1cccs1)NC(=O)c1ccccc1	0	0	0	0	0	0	-	-	-
CC(=O)N1c2ccc(S(=O)(=O)NCC3CCC(C(=O)N4CCCC(C)C4)CC3)cc2CC1C (centres undefined)	0	0	0	0	0	0	-	-	-
NC(N)=N/N=C/c1ccc(OCc2ccccc2Cl)cc1	74.5	49.0	0	0	42.9	208.0	209.0	0	0
CN(C)CCCN(C(=O)CCOc1ccccc1)c1nc2ccc(F)cc2s1	-	0	0	-	-	143	0	0	0
Cc1ccc(NC(=S)NC2CCN(Cc3ccccc3)CC2)cc1	0	0	0	0	0	0	-	-	-
Cc1ccc(-c2cc(-c3ccco3)c3c(N)c(C(=O)NN)oc3n2)cc1	0	0	0	0	0	0	-	-	-
O=C1C=C(c2ccc(Oc3ccccc3)cc2)C[C@@H](c2ccc(F)cc2)C1	0	-	-	0	0	-	-	-	-
CCN1CCN(c2ccc(S(=O)(=O)N3CCCCC3)cc2NC(=O)COc2ccc(F)cc2Cl)CC1	0	0	0	0	0	139	0	0	0
Cc1cc(C)c2cc(C#N)c(N3CCCN(C(=S)NCCCN(C)C)CC3)nc2c1	0	32	0	0	0	0	0	0	0
CCN(C(=O)CSc1nnc(SC)s1)c1c(N)n(Cc2ccccc2)c(=O)[nH]c1=O	0	-	-	0	0	-	-	-	-
CCCc1cc(=O)oc2cc(OCc3ccc(C(=O)O)cc3)ccc12	0	0	0	0	0	0	-	-	-
Cc1ccc(C2=NN(C(=O)CCl)C(c3ccco3)C2)o1 (centres undefined)	0	0	0	-	0	0	-	-	-
CS(=O)(=O)N1CCC(C(=O)NCCC2=CCCCC2)CC1	0	0	0	0	0	0	-	-	-
COc1ccc(-c2cn3cccnc3n2)cc1NC(=O)c1cc(OC)c(OC)c(OC)c1	0	0	20[inhibitor]	0	0	27[inhibitor]	0	0	0
Cc1ccc(-n2cc(CN3CCC(CO)(Cc4cccc(C(F)(F)F)c4)CC3)cn2)cc1	0	123	0	0	0	227	0	0	0
Nc1c(N2CCOCC2)cc(Cl)c2nonc12	0	0	0	0	0	0	-	-	-
CN(C)CCC(=O)c1ccc(Cl)cc1	0	27	0	0	0	0	0	0	0
CCN(CC)C(=O)c1c([N+](=O)[O-])c(C(C)(C)C)nn1C	0	0	140	0	0	0	0	0	0
O=C(COC(=O)/C=C/c1cccc(C(F)(F)F)c1)NC1CCS(=O)(=O)C1 (centres undefined)	0	-	-	0	0	-	-	-	-
COC(=O)CCC(=O)N1CCCC(N2CCN(c3cccc(C(F)(F)F)c3)CC2)C1 (centres undefined)	0	0	37[inhibitor]	0	0	19[inhibitor]	0	0	0
CCNC(=S)NC1CC2CCCC(C1)N2Cc1ccco1 (centres undefined)	0	0	81[inhibitor]	0	0	0	0	0	0
c1ccc(-c2nnc(CN3CCCc4ccccc43)o2)cc1	0	26.0	0	0	0	9.0	0	0	0
SMILES	UBC13 inh	MEKK2 mut-MEK5	MEKK3 PB1 HTS	PREPL inh	Apaf1 inhib	MEKK2 WT-MEK5	MEKK2wt confirm	MEKK2mut confirm	MEKK3-MEK5 inh
Cc1ccccc1C(=O)N1CCC(C(=O)N(C)CCOc2ccccc2)CC1	0	0	0	0	0	0	-	-	-
COC(=O)c1c(NC(=O)COc2ccc(Cl)cc2)sc2c1CC(C)(C)NC2(C)C	0	49	0	0	61	186	0	0	0
COc1ccc(-n2nc(C(=O)NCC(=O)NCC3CCCO3)c3ccccc3c2=O)c(OC)c1 (centres undefined)	0	0	0	0	0	0	-	-	-
COc1ccc(-c2nsc3c(N4CCCC4)ncnc23)cc1	0	0	-1.0[inhibitor]	0	0	-2.0[inhibitor]	0	0	0
COc1ccc(NC(=O)NCCCN2CCN(c3cc(C)ccc3C)CC2)cc1	0	25	0	0	0	135	0	0	0
COC(=O)c1c(C)oc(C)c1S(=O)(=O)N1CCCC1	0	0	131	0	0	0	0	0	0
CC1=C(C(=O)Nc2cccc(C(=O)NC3CCCCC3C)c2)SCCO1 (centres undefined)	0	0	0	0	0	0	-	-	-
COCCN(C(=O)C1CC1)c1nnc(-c2cccc(C)c2)s1	0	0	0.0[inhibitor]	0	0	0.0[inhibitor]	0	0	0
COc1ccc(-c2cc(C)no2)cc1S(=O)(=O)NCCc1ccco1	0	0	0	0	0	0	-	-	-
Cc1ccc(C)c(-n2c(SCC(=O)Nc3nnc(C)s3)nnc2-c2ccoc2C)c1	0	0	2.0[inhibitor]	0	0	2.0[inhibitor]	0	0	0
CC1CCN(CCOCCOc2ccc(Cl)cc2Br)CC1	0	0	0	0	0	147	0	0	0
COc1ccc2nc(NC(=O)c3sc4nc(C)cc(C)c4c3N)sc2c1	0	0	48[inhibitor]	0	0	0	0	0	0
c1ccc(CCNc2ccnc3cc4ccccc4cc23)cc1	-	97.0	0	-	-	210.0	0	0	0
COCCNC(=O)C(=O)c1cc(C)n(-c2ccc([N+](=O)[O-])cc2)c1C	0	0	0	0	0	0	-	-	-
COc1ccc2[nH]c(C)c(CCNC(=S)Nc3ccc(F)cc3)c2c1	0	0	0	0	0	0	-	-	-
CN1CCC/C1=C/C=C1\SC(=S)NC1=O	-	0	151	0	-	0	0	0	0
CN1/C(=C\C=C2/C(=O)Oc3ccccc3C2=O)C(C)(C)c2ccccc21	-	0	50[inhibitor]	0	-	0	0	0	0
Cc1cccc2c(=O)c(C(=O)NCCCN3CCOCC3)c[nH]c12	0	0	71.0[inhibitor]	0	0	0	0	0	0
CCC(C(=O)Nc1ccsc1C(=O)OC)c1ccccc1 (centres undefined)	0	0	0	0	0	0	-	-	-
CC(C)(C)[C@H]1COC(=O)CC/C=C\C[C@@H](CC(=O)N(CCO)Cc2ccccc2)C(=O)N1	0	-	-	0	0	-	-	-	-
FC(F)(F)c1cc(N2CCNCC2)c2ccccc2n1	0	0	0	0	0	0	-	-	-
